Series [1] addresses T1, D(2) dopamine receptor (Homo sapiens, UniProt P14416). The series is described as follows: Antagonist activity at human recombinant D2 receptor expressed in HEK293 cells by FLIPR assay. It is filed as functional, cell-based.
For series [2], the target named is T2, D(4) dopamine receptor (Homo sapiens, UniProt P21917).
T2 sequence (P21917 whole entry): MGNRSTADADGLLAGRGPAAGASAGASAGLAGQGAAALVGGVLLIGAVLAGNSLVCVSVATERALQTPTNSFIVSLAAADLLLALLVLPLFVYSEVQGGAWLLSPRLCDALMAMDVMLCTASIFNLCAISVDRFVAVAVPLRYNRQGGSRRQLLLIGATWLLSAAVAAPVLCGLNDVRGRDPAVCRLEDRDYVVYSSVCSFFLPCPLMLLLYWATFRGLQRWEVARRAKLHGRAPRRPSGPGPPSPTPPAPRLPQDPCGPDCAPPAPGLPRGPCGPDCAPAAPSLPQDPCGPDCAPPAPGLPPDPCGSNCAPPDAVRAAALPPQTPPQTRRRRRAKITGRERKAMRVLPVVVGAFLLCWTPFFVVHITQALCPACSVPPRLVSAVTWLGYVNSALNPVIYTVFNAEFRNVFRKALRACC
The series is described as follows: Displacement of [3H]A-369508 from human recombinant D4.4 receptor expressed in HEK293 cell membrane. Type of series: cell membranes. A digest of the protocol: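 Competition binding against the D4-selective agonist radioligand [3H]-A-369508, using membranes from HEK-293 cells engineered to express human D4.4. Mean values (SEM, n ≥ 4).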
On the technique in general: In a radioligand displacement assay an active substance lowers the binding of a labelled ligand.

Series [3] has as its target T1, D(2) dopamine receptor. Put plainly: Displacement of [125I]PIPAT from human recombinant D2L receptor expressed in HEK293 cells.
Series [4] addresses T2, D(4) dopamine receptor. The series is described as follows: Activity at human recombinant D4.4 receptor expressed in HEK293 cells by FLIPR assay. It is filed as functional, cell-based.
The target of series [5] is T1, D(2) dopamine receptor. Put plainly: Agonist activity at human recombinant D2 receptor expressed in HEK293 cells by FLIPR assay. It is filed as functional, cell-based. A digest of the protocol: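 Calcium flux (FLIPR) in HEK-293 cells coexpressing recombinant human D2L with chimeric Gqo5. Efficacy is the maximal response relative to 10 µM dopamine (100%). EC50 is the concentration giving half-maximal stimulation. Values are means (SEM, n ≥ 3).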

Series [6] has as its system Rattus norvegicus. The series is described as follows: Activity against penile erection in Wistar rat at 0.1 umol/kg, sc. Type of series: functional. A digest of the protocol: (§1)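 Male Wistar rats, dosed subcutaneously, were weighed and adapted to a red-lit testing room for 60 min; experiments ran between 9:00 a.m. and 3:00 p.m. Erections were counted by direct observation for 60 min after dosing. The share of animals with one or more erections was reported as incidence (percent), n = 8-30 rats.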

The test system of series [7] is Rattus norvegicus. The series is described as follows: Inhibition of (E)-1-(4-chlorophenyl)-3-(4-pyridin-2-ylpiperazin-1-yl)propan-1-one O-methyloxime-induced erectogenic effect in Wistar rat at 1 umol/kg, ip. It is filed as functional, organism-based.
The subject of series [8] is Rattus norvegicus. Put plainly: Volume of distribution in rat at 1 mg/kg, sc. Type of series: ADME, organism-based. On the set-up: dose 1 mg/kg, route subcutaneous. To be noted: in vivo. A digest of the protocol:
(§2)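 Pharmacokinetics in rat and dog after a 1 mg/kg dose given subcutaneously or orally. Oral bioavailability (F, %), volume of distribution (Vβ, L/kg) and half-life (T1/2, h) were determined.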

The nature of series [9]: Bioavailability in dog at 1 mg/kg, po. It is filed as ADME, organism-based, Canis lupus familiaris. The following applies: in vivo. A digest of the protocol: as §2
The nature of series [10]: Bioavailability in rat at 1 mg/kg, po. It is filed as ADME, organism-based. The following applies: in vivo. A digest of the protocol:
as §2

For series [11], the system named is Rattus norvegicus. Put plainly: Activity against penile erection in Wistar rat at 0.3 umol/kg, sc. Type of series: functional. The method in brief:
as §1

The nature of series [12]: Half life in rat at 1 mg/kg, sc. To be noted: in vivo. Type of series: ADME, organism-based. On the set-up: dose 1 mg/kg, route subcutaneous. A digest of the protocol: as §2
Series [13] in a line: Bioavailability in rat at 1 mg/kg, sc. Type of series: ADME, organism-based. To be noted: in vivo. A digest of the protocol:
as §2

The next series relates to Canis familiaris. Put plainly: Volume of distribution in dog at 1 mg/kg, sc. It is filed as ADME, organism-based, Canis lupus familiaris. The arrangement: dose 1 mg/kg, route subcutaneous. The following applies: in vivo. The method in brief:
as §2

In series [14] the target is D(4) dopamine receptor (Homo sapiens) (UniProt P21917). Put plainly: Agonist activity at human recombinant D4.4 receptor expressed in HEK293 cells by FLIPR assay relative to dopamine.

Active and inactive are the calls of the source. No cut-off for these calls is given here.

By IC50 is commonly meant the concentration at which inhibition is half-maximal. The term Ki denotes the dissociation constant of the complex between target and ligand, obtained from inhibition or displacement. What is called EC50 is the concentration at which the effect is half-maximal. A word on the bioavailability: it is dose-corrected exposure relative to a reference, in per cent. The term half-life denotes how long it takes for the measured level to halve. A lower half-life goes with rapid decline.

T1 sequence (P14416 whole entry): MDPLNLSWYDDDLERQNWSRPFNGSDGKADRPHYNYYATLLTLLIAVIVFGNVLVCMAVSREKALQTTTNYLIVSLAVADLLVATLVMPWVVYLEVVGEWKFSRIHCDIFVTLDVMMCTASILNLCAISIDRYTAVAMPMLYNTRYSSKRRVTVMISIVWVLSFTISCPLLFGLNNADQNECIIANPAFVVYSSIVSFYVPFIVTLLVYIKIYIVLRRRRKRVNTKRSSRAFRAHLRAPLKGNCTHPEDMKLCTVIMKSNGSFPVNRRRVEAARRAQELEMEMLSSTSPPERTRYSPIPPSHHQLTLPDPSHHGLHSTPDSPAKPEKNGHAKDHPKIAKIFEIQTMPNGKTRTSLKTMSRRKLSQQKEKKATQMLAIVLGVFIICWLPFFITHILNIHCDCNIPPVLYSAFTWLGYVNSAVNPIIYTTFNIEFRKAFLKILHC

As to `N#CCO/N=C(\CCN1CCN(c2ccccn2)CC1)c1ccccc1`, the IC50 at D(2) dopamine receptor [1] is over 10000 nM. Further, the Ki was 88 nM on D(4) dopamine receptor [2] and 140 nM on D(2) dopamine receptor [3]. Also, the EC50 at D(4) dopamine receptor [4] is 33 nM; on D(2) dopamine receptor [5], over 10000 nM.
As to `CO/N=C(\CCN1CCN(c2ccccn2)CC1)c1ccc(C)c(C)c1`, the IC50 on D(2) dopamine receptor [1] was over 10000 nM. Further, the values for the Ki at D(4) dopamine receptor [2] and at D(2) dopamine receptor [3] were 27.5 nM and 137 nM, respectively. This compound also showed an Activity in the series with Rattus norvegicus [6] of 68%. Further, the concentration giving a half-maximal response (EC50) was 108 nM on D(4) dopamine receptor [4] and over 10000 nM at D(2) dopamine receptor [5].
For the compound `O=C(CCCN1CCC(O)(c2ccc(Cl)cc2)CC1)c1ccc(F)cc1`, the result in the series with Rattus norvegicus [7] was Active.
Regarding `CO/N=C(/CCN1CCN(c2ccccn2)CC1)c1cc(F)cc(F)c1`, the IC50 on D(2) dopamine receptor [1] is over 10000 nM. Besides, the Ki at D(4) dopamine receptor [2] was determined as 6.3 nM; at D(2) dopamine receptor [3], 225 nM. Besides, the EC50 was 46.7 nM at D(4) dopamine receptor [4] and over 10000 nM on D(2) dopamine receptor [5].
Turning to `CO/N=C(/c1ccc(Cl)cc1)C(CNOC)CN1CCN(c2ccccn2)CC1` (stereo unspecified), the IC50 on D(2) dopamine receptor [1] is over 10000 nM. In addition, the Ki on D(4) dopamine receptor [2] was 120 nM; on D(2) dopamine receptor [3], 164 nM. Also, the EC50 at D(4) dopamine receptor [4] is 206 nM; at D(2) dopamine receptor [5], over 10000 nM.
Turning to `CO/N=C(/c1ccc(Cl)cc1)C(C)CN1CCN(c2ccccn2)CC1` (stereo unspecified), at D(2) dopamine receptor [1], the IC50 is over 10000 nM. In addition, the Ki was determined as 346 nM at D(4) dopamine receptor [2] and 146 nM on D(2) dopamine receptor [3]. The EC50 is 459 nM on D(4) dopamine receptor [4] and over 10000 nM at D(2) dopamine receptor [5].
Take `CO/N=C(/CCN1CCN(c2ccccn2)CC1)c1cccc(F)c1`: the IC50 at D(2) dopamine receptor [1] was over 10000 nM. The Ki at D(4) dopamine receptor [2] was found to be 6.4 nM; at D(2) dopamine receptor [3] it was 46.6 nM. Also, the EC50 was 60.2 nM on D(4) dopamine receptor [4] and over 10000 nM on D(2) dopamine receptor [5].
Turning to `O/N=C(\CCN1CCN(c2ccccn2)CC1)c1ccccc1`, the results for the Vbeta with Rattus norvegicus [8] and with Canis familiaris were 1 L/kg and 1.8 L/kg, respectively. Moreover, the bioavailability in series [9] worked out at 0%; in series [10], 0%; in series [13] it was 68.1%. Besides, the IC50 on D(2) dopamine receptor [1] is over 10000 nM. For the same compound, the Ki at D(4) dopamine receptor [2] is 25.4 nM; at D(2) dopamine receptor [3], 257 nM. The Activity with Rattus norvegicus [11] stood at 60%. In series [12], the half-life is 48 min. The EC50 was 4.4 nM on D(4) dopamine receptor [4] and over 10000 nM on D(2) dopamine receptor [5].
As to `CCO/N=C(\CCN1CCN(c2ccccn2)CC1)c1ccccc1`, the IC50 on D(2) dopamine receptor [1] is over 10000 nM. The Ki on D(4) dopamine receptor [2] came to 38 nM; at D(2) dopamine receptor [3], 128 nM. The same compound gave an Activity in the series with Rattus norvegicus [11] of 55%. Moreover, the EC50 was 28.5 nM at D(4) dopamine receptor [4] and over 10000 nM at D(2) dopamine receptor [5].
Consider `CO/N=C(\CCN1CCN(c2ccccn2)CC1)c1cc(F)cc(F)c1`, for which, at D(2) dopamine receptor [1], the IC50 is over 10000 nM. For the same compound, the values for the Ki on D(4) dopamine receptor [2] and on D(2) dopamine receptor [3] were 110 nM and 132 nM, respectively. For the same compound, the Activity in the series on Rattus norvegicus [6] is given as 68%. For the same compound, the EC50 on D(4) dopamine receptor [4] was 37.2 nM; at D(2) dopamine receptor [5], over 10000 nM.
Regarding `CO/N=C(\CCN1CCN(c2ccccn2)CC1)c1ccccc1C`, the IC50 at D(2) dopamine receptor [1] is over 10000 nM. In addition, the Ki at D(4) dopamine receptor [2] turned out to be 11.4 nM; at D(2) dopamine receptor [3], 112 nM. Further, the EC50 on D(4) dopamine receptor [4] was 74 nM; at D(2) dopamine receptor [5], over 10000 nM.
Consider `CO/N=C(\CCN1CCN(c2ccccn2)CC1)c1ccc(Cl)c(Cl)c1`, for which the IC50 at D(2) dopamine receptor [1] was over 10000 nM. Also, the Ki on D(4) dopamine receptor [2] was determined as 6.4 nM; on D(2) dopamine receptor [3] it was 64.5 nM. Also, the Activity with Rattus norvegicus [11] is on record as 76%. Further, the EC50 on D(4) dopamine receptor [4] was 542 nM; at D(2) dopamine receptor [5], over 10000 nM.
With `CO/N=C(\CCN1CCN(c2ccccn2)CC1)c1cccc(F)c1`, the IC50 at D(2) dopamine receptor [1] was over 10000 nM. Besides, the Ki on D(4) dopamine receptor [2] stood at 13.9 nM; on D(2) dopamine receptor [3] it was 101 nM. Moreover, the results for the EC50 at D(4) dopamine receptor [4] and on D(2) dopamine receptor [5] were 44.6 nM and over 10000 nM, respectively.
With `CO/N=C(/CCCN1CCN(c2ccccn2)CC1)c1ccc(F)cc1`, the Efficacy in series [14] is 65%. Further, the IC50 at D(2) dopamine receptor [1] is over 10000 nM. The figures for the EC50 on D(4) dopamine receptor [4] and at D(2) dopamine receptor [5] were 33.5 nM and 366 nM, respectively.
With `CO/N=C(\CCN1CCN(c2ccccn2)CC1)c1cccc(C)c1`, the IC50 on D(2) dopamine receptor [1] is over 10000 nM. Besides, the Ki was determined as 8 nM at D(4) dopamine receptor [2] and 68.4 nM on D(2) dopamine receptor [3]. For the same compound, the EC50 was 27.6 nM at D(4) dopamine receptor [4] and over 10000 nM on D(2) dopamine receptor [5].

These data come from ChEMBL document CHEMBL1145336, “1-aryl-3-(4-pyridine-2-ylpiperazin-1-yl)propan-1-one oximes as potent dopamine D4 receptor agonists for the treatment of erectile dysfunction” (J Med Chem, 2006).
